HIF act: HIF pathway transcriptional activation. U2OS HRE-luciferase reporter, luminescence; normalized: DMSO 0%, desferrioxamine 100%. activation, % at 7.5 µM (by protocol). actives 0.32% (n = 300,000). AID 1910;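 active means mean activation of at least 10% of the iron chelator positive control signal, with at least half of replicates also reaching 10%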
ARNT TACC3 PPI: disrupts binding between human ARNT and TACC3 | AlphaScreen His-ARNT PAS-B/GST-TACC3 binding, luminescence; TACC3 fragment carries E629A point mutation | inhibition, % at 9.99 µM | actives 0.66% (n = 390,000);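 active means mean inhibition of replicates at least 50% and at least half of replicates each reaching 50%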
AI-2 QS modul: modulators of Vibrio harveyi AI-2 quorum sensing system; actives 0.4% (n = 300,000); activity change, % at 7.5 µM; Vibrio harveyi JMH597 AI-2 luminescence/OD600 ratio, 9 h; hits give low values; strain lacks LuxN and CqsS sensors; 0 = neutral-control median; in the data active means activity change below about -75%, passing the limit was not always enough;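 further: luminescence divided by OD600 gain over 9 h not by final OD600 alone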
T cruzi repl: blocks replication of Trypanosoma cruzi; inhibition, % (no concentration beside the values); AID 1885; T. cruzi beta-gal in NIH3T3, luminescence, 90 h; actives 1.4% (n = 300,000);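 active means mean inhibition across valid replicates above about 55%, limit read from the data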;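 further: signal also drops with host cell toxicity which is not excluded here; higher percent means less beta-gal luminescence so fewer parasites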
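System: Mouse NIH/3T3 fibroblasts infected with β-gal-expressing T. cruzi Tulahuen C4 | Quantity: NIH/3T3 cells, 5,000 per well | Reagent: 5000 reporter trypomastigotes per well | Dosing: Compound pinned at 50 nL/well, DMSO | Schedule: 3 h host attachment, then at least 90 h co-culture | Detection: GalScreen luminescence, 60 min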
Large screens that a line does not name were inactive. Most compounds without a hit are left out; they make up all but 2% or so of the library.

COCC#Cc1cnc2c(c1)C(=O)N([C@H](C)CO)C[C@@H](C)[C@H](CN(C)C(=O)c1cccc(F)c1)O2	none (no result: HIF act, AI-2 QS modul, T cruzi repl)
COc1cc(CNCc2ccccn2)ccc1OCC(N)=O	ARNT TACC3 PPI 49 (no result: HIF act)
CNC(=O)C[C@@H]1CC[C@H]2[C@@H](COc3ccc(NC(=O)c4ccc(C(F)(F)F)cc4)cc3C(=O)N2C)O1	none (no result: HIF act, AI-2 QS modul, T cruzi repl)
O=C(C[C@H]1CC[C@@H]2[C@H](COC[C@@H](O)CN2C(=O)c2ccccc2F)O1)N1CCCCC1	none (no result: HIF act, AI-2 QS modul, T cruzi repl)
CC(=O)NC(c1cc(F)c2cccnc2c1O)C1CC1 (centres undefined)	ARNT TACC3 PPI 40 (no result: HIF act, AI-2 QS modul, T cruzi repl)
Cc1cc(NC(=O)Cc2cccs2)no1	none (no result: HIF act, AI-2 QS modul, T cruzi repl)
Cc1ccc(/C=N/Nc2ccnc3cc(Cl)ccc23)c(C)c1	T cruzi repl 68
COc1ccc(NC(=O)N(C)C[C@@H]2Oc3ccc(NC(=O)Cn4cnnn4)cc3CC(=O)N([C@@H](C)CO)C[C@H]2C)cc1	none (no result: HIF act, AI-2 QS modul, T cruzi repl)
CCOc1ccccc1-c1nc(-c2ccc(NC(=O)Cc3ccccc3OC)cc2)no1	T cruzi repl 56
CN(C)CCCNC(=O)C[C@H]1C=C[C@@H](NC(=O)Cc2cccnc2)[C@@H](CO)O1	none (no result: HIF act, AI-2 QS modul, T cruzi repl)
COc1ccc(/C=N/NC(=O)c2ccccc2O)cc1CSc1ccccn1	HIF act 197
O=C(Nc1ccc(S(=O)(=O)N2CCOCC2)cc1)c1ccc([N+](=O)[O-])cc1Cl	T cruzi repl 73
O=C(N/N=C/c1ccncc1)c1ccccc1OCc1ccc(Br)cc1	T cruzi repl 71
CC(C)(C)C(=O)N1CCN(c2ccnc3cc(Cl)ccc23)CC1	none
Cc1ccc(-c2nnn(CC(=O)O)n2)cc1	none (no result: ARNT TACC3 PPI)
COc1ccc(N2CCN(C(=O)c3ccc(Cn4c(=S)[nH]c5ccc(N6CCOCC6)cc5c4=O)cc3)CC2)cc1	T cruzi repl 68
O=C(Nc1ccccc1N1CCN(C(=O)c2ccc(Cl)cc2)CC1)c1ccc([N+](=O)[O-])o1	T cruzi repl 62
C/C(=N\NC(=O)CN1CCCCC1)c1ccccc1O	HIF act 13
COc1ccc(/C=C/C(=O)c2ccc([N+](=O)[O-])o2)cc1OC	none (no result: ARNT TACC3 PPI)
CCc1ccc(S(=O)(=O)/N=C2\C=C(Nc3cccc(C(=O)O)c3)C(=O)c3ccccc32)cc1	ARNT TACC3 PPI 69
CCOC(=O)c1c(NC(=O)CSc2nnnn2-c2ccccc2)sc2c1CC(C)(C)NC2(C)C	T cruzi repl 73
COc1ccc(C(Nc2cc(C)ccn2)c2ccc3ccc(C)nc3c2O)cc1 (centres undefined)	T cruzi repl 59
Cc1ccc(C)c(N2CN(Cc3cccnc3)CNC2=S)c1	T cruzi repl 61
COCc1cn(CC[C@H]2CC[C@H](NC(=O)Nc3ccc(C(F)(F)F)cc3)[C@H](CO)O2)nn1	none (no result: HIF act, AI-2 QS modul, T cruzi repl)
O=C(N/N=C/c1c[nH]c2ccccc12)c1cc(-c2ccc3ccccc3c2)n[nH]1	AI-2 QS modul -78.7
C=CCn1c(=NC(=O)c2cc(-c3cccs3)nc3ccccc23)sc2cc(S(N)(=O)=O)ccc21	none
Cn1cccc1-c1nc2ccc(NC(=O)c3cccs3)cc2[nH]1	ARNT TACC3 PPI 36
O=C(CSc1nc2c(sc3ccccc32)c(=O)n1CCCN1CCCC1)NCc1ccccc1	none
O=C(Nc1ccc(N2CCN(C(=O)c3ccc(Cl)cc3)CC2)cc1)c1ccc(Br)o1	T cruzi repl 70 (no result: ARNT TACC3 PPI)
C[C@H]1CN([C@@H](C)CO)C(=O)Cc2cc(NC(=O)C3CC3)ccc2O[C@H]1CN(C)S(C)(=O)=O	none (no result: HIF act, AI-2 QS modul, T cruzi repl)
C#CCOCCOCCOCCNc1nc(N2CCN(C(=O)[C@H](CCCCN)n3cc([C@@H](N)CC(C)C)nn3)CC2)nc(N2CCN(C(=O)[C@H](Cc3ccc(O)cc3)n3cc([C@@H](N)CC(C)C)nn3)CC2)n1	none (no result: ARNT TACC3 PPI)
COc1ccc(C2C(C(=O)OC3CCCCC3)=C(C)Nc3nnnn32)c(OC)c1OC (centres undefined)	none
O=C(NCc1cccs1)c1cc(-c2ccncc2)nc2ccc(Br)cc12	T cruzi repl 54.8 (no result: ARNT TACC3 PPI)
COc1cccc2c1C(=O)c1c(O)c3c(c(O)c1C2=O)C[C@](O)(C(C)=O)C[C@H]3O[C@@H]1C[C@@H](N)[C@@H](O)[C@@H](C)O1	none
N=c1c2c(n(Cc3ccc(F)cc3)c3c1CCC3)CCCC2	T cruzi repl 63
Cc1noc(C)c1S(=O)(=O)Nc1ccc2c(c1)C(=O)N([C@H](C)CO)C[C@H](C)[C@@H](CN(C)C(=O)Cc1ccccc1)OCCCC[C@H](C)O2	none (no result: HIF act, AI-2 QS modul, T cruzi repl)
O=c1cnnc(N/N=C/c2ccccn2)[nH]1	HIF act 75, ARNT TACC3 PPI 78, AI-2 QS modul inconclusive
CCC(C(=O)OCC(=O)Nc1ccc(SC(F)F)cc1)c1ccccc1 (centres undefined)	AI-2 QS modul -89, T cruzi repl 58 (no result: ARNT TACC3 PPI)
N/C(=N\OC(=O)c1cccs1)c1ccc(Cl)cc1	HIF act 12.1 (no result: ARNT TACC3 PPI)
O=C(C[C@H]1C=C[C@H](NC(=O)c2ccncc2)[C@H](CO)O1)NCC1CCCCC1	none (no result: HIF act, AI-2 QS modul, T cruzi repl)
COc1cccc(OCC(O)CN2CCN(CCN3C(=O)c4cccc5cccc(c45)C3=O)CC2)c1 (centres undefined)	T cruzi repl 70
O=C(Cc1ccc2c(c1)OCO2)NN=Cc1ccc([N+](=O)[O-])o1	none (no result: HIF act, AI-2 QS modul, T cruzi repl)
O=C(Cc1ccccc1)NNS(=O)(=O)c1ccc(F)cc1	none
c1cncc(-c2nc3ccccc3s2)c1	none
COCC(=O)NC[C@H]1[C@@H](c2ccccc2)[C@@H](CO)N1C(C)=O	none (no result: HIF act, AI-2 QS modul, T cruzi repl)
C[C@H](CO)N1C[C@H](C)[C@@H](CN(C)CC2CCCCC2)Oc2ccc(NC(=O)Nc3ccc4c(c3)OCO4)cc2C1=O	none (no result: HIF act, AI-2 QS modul, T cruzi repl)
CCCCC(=O)NC(c1ccc(Cl)cc1Cl)c1ccc2cccnc2c1O (centres undefined)	HIF act 28, T cruzi repl 64
C1CCC(CNc2c3c(nc4nnnn24)CCCC3)CC1	T cruzi repl 68 (no result: ARNT TACC3 PPI)
CCOc1ccc(S(=O)(=O)NC(Cc2cnc[nH]2)C(=O)O)cc1 (centres undefined)	none
CNCCCOc1ccc(Cl)cc1C(C)(C)C	T cruzi repl 55
CCC(=O)N(C)C[C@@H]1Oc2ncc(-c3ccc(F)cc3)cc2C(=O)N([C@H](C)CO)C[C@@H]1C	none (no result: HIF act, AI-2 QS modul, T cruzi repl)
CCN(C(=S)Nc1cccnc1)c1cccc2ccccc12	ARNT TACC3 PPI 51
COc1ccc(NC(=O)Nc2ccc3c(c2)C(=O)N([C@H](C)CO)C[C@H](C)[C@@H](CN(C)S(=O)(=O)c2ccc(C)cc2)OCCCC[C@@H](C)O3)cc1	none (no result: HIF act, AI-2 QS modul, T cruzi repl)
S=C(Nc1ccc2cn[nH]c2c1)Nc1ccccc1Cl	HIF act 11
COc1ccc(C)cc1NC(=O)CN1CCN(S(=O)(=O)c2ccc(C(C)C)cc2)CC1	T cruzi repl 62
O=C1c2ccccc2NC(c2ccco2)N1/N=C/c1ccco1 (centres undefined)	none
CC(=NNC(=O)c1ccncc1)c1ccc2ccccc2c1O	none (no result: HIF act, AI-2 QS modul, T cruzi repl)
CCCNC(=O)N(C)C[C@H]1Oc2cc(C#CC(C)(C)O)ccc2S(=O)(=O)N([C@@H](C)CO)C[C@@H]1C	none (no result: HIF act, AI-2 QS modul, T cruzi repl)
O=C(CCC(=O)Nc1ccc(Cl)cc1Cl)N/N=C/c1ccc([N+](=O)[O-])o1	AI-2 QS modul inconclusive, T cruzi repl 60 (no result: ARNT TACC3 PPI)
Cc1cc(C(=O)Nc2nc(-c3ccccn3)cs2)ccc1[N+](=O)[O-]	T cruzi repl 80.3 (no result: AI-2 QS modul)
O=C(O)c1cc(=S)nc[nH]1	ARNT TACC3 PPI 73 (no result: HIF act, AI-2 QS modul, T cruzi repl)
CC(C)(C)n1nnnc1C(c1cccnc1)N1CCN(c2cccc(C(F)(F)F)c2)CC1 (centres undefined)	none
O=C(Nc1ccccc1N1CCN(C(=O)c2ccc(Cl)cc2)CC1)c1ccc(Br)cc1	T cruzi repl 64
COc1cccc(CNC(=O)[C@H]2[C@H](CO)[C@H]3Cn4c(ccc(-c5ccncc5)c4=O)[C@@H]2N3C(C)=O)c1	none (no result: HIF act, AI-2 QS modul, T cruzi repl)
